An excerpt weighted towards active compounds, which were near 1.9% of everything screened.
ABHD5 PLIN5 PPI: inhibitors of human ABHD5-perilipin-5 interaction; 360,000 tested, 0.78% active; AID 602281; inhibition, % at 4 µM; Q00G26+Q8WTS1; Split G. princeps luciferase complementation, luminescence, 4 h;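 active = inhibition above the mean inhibition across every tested compound plus 3 SD, cut at about 22% in these data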;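 also: 0% = DMSO only wells and the 100% control is not disclosed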
NadD inh: NadD (S. aureus) enzyme inhibition | purified NadD enzyme, colorimetric absorbance read-out | inhibition, % at 20 µM | 360,000 tested, 0.78% active | AID 602399; in the data active = inhibition above about 26%
XiGFP reactiv: reactivates the inactive X chromosome in mouse fibroblasts; XiGFP mouse fibroblasts, % GFP-positive cells imaging, 3 d; cells co-treated with 5-aza-dC sensitizer; scaled so ellipticine positive control = 100%; activation, % at 7.58 µM; 360,000 tested, 0.055% active;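 active = mean normalized replicate activation at least 10% and every replicate at or above 10%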;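 also: 0% = median of on-plate neutral control wells and 100% = ellipticine 6 µM median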
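material = 68-5-11 XiGFP fibroblast line | medium = DMEM plus 5-aza-dC sensitizer | schedule = 3 days compound exposure | benchmarks = positive control ellipticine, 6 µM final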
Rin1-Abl PPI inh: inhibitors of human Rin1-Abl protein interaction | AID 588664 | P00519+Q13671 | 360,000 tested, 0.4% active | TR-FRET Rin1/Abl binding, biochemical | inhibition, % at 7.35 µM; in the data active = inhibition above about 5%, passing the limit was not always enough
Rpn11 block: inhibitors of human proteasome Rpn11; human 26S proteasome, Ub4-pepOG fluorescence polarization; 20S core pre-blocked with epoxomicin; inhibition, % at 20 µM; 360,000 tested, 0.59% active; AID 588493;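 active = inhibition at 20 µM, scaled to each plate's controls, above about 33%, limit read from the data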
Rin1-Abl confirm: Rin1-Abl interaction inhibition confirmation; shares compounds with Rin1-Abl PPI inh; TR-FRET Rin1-Abl binding, purified proteins; 1,300 tested, 49% active; inhibition, % at 7.35 µM
GFP quencher: counter-screen for Rin1-Abl inhibitors: GFP fluorescence quenchers; shares compounds with Rin1-Abl PPI inh; inhibition, % at 6.75 µM; 1,300 tested, 8.5% active; inhibitors/quenchers counterscreen;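 also: ABL1-eGFP fusion protein alone without its partner RIN1-SBP; 0% = protein with vehicle and 100% = wells lacking protein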
The depositor's hits bear a star; ! = a repeat was not active. Rule as the data show it, unless noted: active = inhibition above about 6.5%; inactive = the rest.

COc1ccc(C2=NOC(C)(c3nnc(-c4ccncc4)o3)C2)cc1 (stereo not drawn) was read as ABHD5 PLIN5 PPI -7, NadD inh 2, XiGFP reactiv 0, Rin1-Abl PPI inh 12*, Rpn11 block -8, Rin1-Abl confirm 3 and GFP quencher 1.
O=C(CN1CCCCC1)Nc1nnc(-c2ccccc2)s1 was read as ABHD5 PLIN5 PPI 0, NadD inh 3, Rin1-Abl PPI inh -1 and Rpn11 block 1.
For COc1ccc(C=C2NC(=S)NC2=O)cc1 the results were ABHD5 PLIN5 PPI -6, NadD inh 0, XiGFP reactiv 0, Rin1-Abl PPI inh -6 and Rpn11 block -4.
For C[C@H]1CN(C)C(=O)Cc2cc(N(C)C)ccc2O[C@@H]1CN(C)S(C)(=O)=O the results were XiGFP reactiv 0.
NC(=O)C1CCN(CC(=O)Nc2ccccc2Sc2ccccc2)CC1 was read as ABHD5 PLIN5 PPI 8, NadD inh -3, XiGFP reactiv 0, Rin1-Abl PPI inh 7.3*, Rpn11 block -1, Rin1-Abl confirm 11* and GFP quencher 2.
CCCNC(=O)C[C@H]1CC[C@@H]2[C@H](COc3ccc(NC(=O)c4cscn4)cc3C(=O)N2C)O1 was read as XiGFP reactiv 0.
`C[C@H]1CN([C@@H](C)CO)C(=O)Cc2cc(NS(=O)(=O)c3ccccc3)ccc2O[C@H]1CN(C)C(=O)Nc1cccc2ccccc12` gave XiGFP reactiv 0.
CCOC(=O)N1CCC(Nc2cc(C)nc3c(-c4ccccc4OC)c(C)nn23)CC1 was read as ABHD5 PLIN5 PPI 4, NadD inh 7, XiGFP reactiv 0, Rin1-Abl PPI inh 6.2*, Rpn11 block 0, Rin1-Abl confirm 3 and GFP quencher -1.
NC(=O)COC(=O)CCCSc1nc2ccccc2s1 was read as ABHD5 PLIN5 PPI 6, NadD inh -5, XiGFP reactiv 0, Rin1-Abl PPI inh 11*, Rpn11 block -10, Rin1-Abl confirm 11* and GFP quencher 1.
For O=C(O)c1cccc(Cn2c(Cl)c(/C=N/NC(=O)c3ccccc3O)sc2=O)c1 the results were ABHD5 PLIN5 PPI 9, NadD inh 2, XiGFP reactiv 0, Rin1-Abl PPI inh 5.2*, Rpn11 block 0, Rin1-Abl confirm -4 and GFP quencher 3.
For O=C(c1cccnc1)N1CC(=O)N2[C@H](C1)[C@@H](c1ccc(/C=C/c3ccccc3)cc1)[C@@H]2CO the results were XiGFP reactiv 0.
For CCCC(=O)NC(c1ccc(Cl)cc1)c1ccc2cccnc2c1O (stereo not drawn) the results were ABHD5 PLIN5 PPI 12, NadD inh -1, XiGFP reactiv 1, Rin1-Abl PPI inh 5 and Rpn11 block 22.
Screening CC1(C)CC(=O)C2=C(C1)OC1=C(C(=O)CC(C)(C)C1)C2c1ccc(O)c([N+](=O)[O-])c1 returned ABHD5 PLIN5 PPI 0, NadD inh -3, XiGFP reactiv 0, Rin1-Abl PPI inh -1 and Rpn11 block -2.
Screening Cc1ccc(S(=O)(=O)Nc2ccc3c(c2)C(=O)N(C)[C@H]2CC[C@@H](CC(=O)O)O[C@H]2CO3)cc1 returned XiGFP reactiv 0.
For C=CCc1ccccc1OCC(O)CN1CCN(c2ccccc2OC)CC1 (stereo not drawn) the results were ABHD5 PLIN5 PPI -3, NadD inh 0, XiGFP reactiv 1, Rin1-Abl PPI inh 7.4*!, Rpn11 block -2, Rin1-Abl confirm -1 and GFP quencher 0.
Screening COC(=O)C1=C(O)/C(=C\c2ccc(CNS(=O)(=O)c3ccccc3)o2)N=C1C returned ABHD5 PLIN5 PPI 6, NadD inh 5, XiGFP reactiv 0, Rin1-Abl PPI inh 6.0*, Rpn11 block -20, Rin1-Abl confirm -1 and GFP quencher 3.
C[C@H]1CN(C)C(=O)Cc2cc(N(C)C)ccc2O[C@@H]1CN(C)C(=O)OC(C)(C)C was read as XiGFP reactiv 0.
For CC1(C(=O)NCc2ccc(C(F)(F)F)cc2)CCN1Cc1cc2ccccc2o1 (stereo not drawn) the results were ABHD5 PLIN5 PPI -1, NadD inh 4, XiGFP reactiv 0, Rin1-Abl PPI inh 9.0*, Rpn11 block -3, Rin1-Abl confirm -2 and GFP quencher 1.
Screening O=C(C[C@H]1C[C@@H]2c3cc(NC(=O)c4ccc5c(c4)OCO5)ccc3O[C@@H]2[C@@H](CO)O1)NCc1ccccn1 returned XiGFP reactiv 0.
